Results: ChEMBL document CHEMBL4602722, “Structural Studies on the Inhibitory Binding Mode of Aromatic Coumarinic Esters to Human Kallikrein-Related Peptidase 7” (J Med Chem, 2020)
Activity calls are given as the source filed them. No cut-off for these calls is given here.

Experiments:
[1] = target: Kallikrein-7 (Homo sapiens) (UniProt P49862); test: Inhibition of N-terminal SUMO and His6-tagged human KLK7 assessed as protease activity by measuring fluorogenic peptide substrate NFF-3 cleavage (reference value: >400 pmol/(min.ug)
[2] = target: Kallikrein-7 (Homo sapiens) (UniProt P49862); test: Inhibition of N-terminal SUMO and His6-tagged human KLK7 assessed as reduction in vaspin-N-terminal cleavage using compound pre-treated KLK7 incubated for 60 mins by Coomassie-staining based SDS-PAGE method
In short: (§1)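 KLK7 was pre-treated with 1 mM compound (10 % DMSO, 37 °C, 30 min) and concentrated on a 5 kDa spin column. It was then mixed with vaspin at a 3:1 molar ratio (3.15 μM KLK7, 1.05 μM vaspin) in 50 mM Tris, 150 mM NaCl, pH 8.0 (elsewhere stated as pH 7.5) at room temperature for up to 60 min. Time-point samples were boiled 5 min in reducing SDS buffer, run on 12 % gels and Coomassie-stained.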

[3] = target: Kallikrein-7 (Homo sapiens) (UniProt P49862); test: Inhibition of N-terminal SUMO and His6-tagged human KLK7 expressed in Escherichia coli Rosetta (DE3) pLysS assessed as reduction in covalent KLK7-vaspin complex formation using compound pre-treated KLK7 incubated for 60 mins by Coomassie-staining based SDS-PAGE method; in short: as §1
[4] = target: Kallikrein-7 (Homo sapiens) (UniProt P49862); test: Covalent binding affinity to of N-terminal SUMO and His6-tagged human KLK7 expressed in Escherichia coli Rosetta (DE3) pLysS assessed as compound binding to His57 of catalytic triad by mass spectrometry
[5] = Stability in 100% DMSO at -20 degC for several months by ESI-MS and 1H NMR spectroscopy; assay type: physicochemical

Chain of Kallikrein-7 (Homo sapiens) (P49862 30-253 limits assumed): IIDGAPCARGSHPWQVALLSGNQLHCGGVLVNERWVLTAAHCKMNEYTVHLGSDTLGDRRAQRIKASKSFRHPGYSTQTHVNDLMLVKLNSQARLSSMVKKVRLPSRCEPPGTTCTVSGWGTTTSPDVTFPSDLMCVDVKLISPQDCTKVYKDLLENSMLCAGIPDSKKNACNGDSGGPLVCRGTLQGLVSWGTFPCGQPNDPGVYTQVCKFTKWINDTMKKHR

SMILES | Activity [1] [pmol/min/µg] | inhibition [2] | inhibition [3] | Activity [4] | Stability [5]
O=C(Oc1cccc(Cl)c1)c1cc2cc(CCl)ccc2oc1=O | < 0.1 | inactive | Active |  | 
O=C(Oc1cccc(Br)c1)c1cc2cc(CCl)ccc2oc1=O | < 0.1 | inactive | Active | Active | Stable
O=C(Oc1cccc(I)c1)c1cc2cc(CCl)ccc2oc1=O | < 0.1 | inactive | Active |  | 
